The record followed here is ChEMBL document CHEMBL1134609, “Dinuclear alkyldiamine platinum antitumor compounds: a structure-activity relationship study” (J Med Chem, 2001).

One experiment has as its system L1210/2. Description: Cytotoxicity in cisplatin-resistant L1210/2 cell lines. Type of experiment: functional, cell-based, Mus musculus. The essentials:
(§1)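 Murine leukemia L1210/0 (wild-type) or L1210/2 (cisplatin-resistant) cells in McCoy's 5a + 10% FCS with penicillin/streptomycin; 5 × 10⁴ cells/mL pre-cultured 24 h at 37 °C, 5% CO2. Then treated with at least three platinum concentrations (fresh water stocks diluted in medium). Cells counted in a counting chamber after 72 h. IC50 = concentration reducing growth to 50% of control; each concentration tested in ≥2 independent experiments.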

The test system of a further experiment is L1210. Nature of the experiment: Cytotoxicity against L1210/0 cell line of murine leukemia. Type of experiment: functional, cell-based, Mus musculus. In a few lines: as §1
A short description of experiment [1]: Resistance factor was determined using the ratio of cytotoxicity of both the cell lines. Type of experiment: functional.

On to CISPLATIN [listing 1 of 2 here], for which the IC50 (usually the point on the concentration scale where inhibition reaches its midpoint) in the experiment with L1210/2 amounted to 4.6 µM; in the experiment with L1210 it was 1.5 µM.
On to CISPLATIN [listing 2 of 2 here], for which the RF in experiment [1] worked out at 3.1.
On to TRANSPLATIN [listing 1 of 2 here], for which the IC50 in the experiment on L1210/2 was found to be 22 µM; with L1210, 15.7 µM.
For TRANSPLATIN [listing 2 of 2 here], the RF in experiment [1] is 1.4.
